Measured values published in ChEMBL document CHEMBL2040797, “Synthesis of benzimidazoles bearing oxadiazole nucleus as anticancer agents” (2012).

Assays:
Type in all cases: functional
RXF 393 [1] = assay: Growth inhibition of human RXF393 cells at 10 uM after 48 hrs by sulforhodamine B assay; details: RXF 393, 48 h, read-out: GI
Outline: (§1)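 NCI one-dose primary screen at 10 (printed mM) across the 60-line panel. Cells in RPMI 1640 with 5% FBS and 2 mM L-glutamine, plated at 5000–40,000 cells/well and incubated 24 h before dosing. Exposure 48 h at 37 °C, 5% CO2. Adherent cells were fixed with cold TCA, suspension cells fixed after settling. SRB stain, absorbance 515 nm. Reported as percent growth of treated cells relative to control.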

PC-3 = assay: Growth inhibition of human PC3 cells at 10 uM after 48 hrs by sulforhodamine B assay; details: PC-3, 48 h, read-out: GI; outline: as §1
KM12 = assay: Cytotoxicity against human KM12 cells after 48 hrs by sulforhodamine B assay; details: KM12, 48 h
Outline: (§2)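 NCI 60-panel screen. Cells were grown in RPMI 1640 with 5% FBS and L-glutamine and plated at 5000–40,000 cells/well according to doubling time. They were preincubated 24 h at 37 °C, 5% CO2, then exposed 48 h to five 10-fold dilutions. Adherent cells were fixed with cold TCA, final 10%; suspension cells were fixed after settling. Cells were stained with 0.4% SRB and read at 515 nm. Tz/C/Ti growth curves gave GI50, TGI and LC50.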

A549 = assay: Growth inhibition of human A549 cells at 10 uM after 48 hrs by sulforhodamine B assay; details: A549, 48 h, read-out: GI; outline: as §1
COLO 205 = assay: Growth inhibition of human COLO205 cells at 10 uM after 48 hrs by sulforhodamine B assay; details: COLO 205, 48 h, read-out: GI; outline: as §1
CCRF-CEM = assay: Cytotoxicity against human CCRF-CEM cells after 48 hrs by sulforhodamine B assay; outline: as §2
SK-OV-3 [2] = assay: Cytotoxicity against human SKOV3 cells after 48 hrs by sulforhodamine B assay; details: SK-OV-3, 48 h; outline: as §2
NCI-H226 = assay: Cytotoxicity against human NCI-H226 cells after 48 hrs by sulforhodamine B assay; details: NCI-H226, 48 h; outline: as §2
UACC-62 = assay: Growth inhibition of human UACC62 cells at 10 uM after 48 hrs by sulforhodamine B assay; details: UACC-62, 48 h, read-out: GI
Outline: (§3)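 NCI-60 single-dose screen. Cells grown in RPMI 1640 with 5% FBS and L-glutamine, plated at 5000–40,000 cells/well by doubling time, and preincubated 24 h at 37 °C, 5% CO2. Compound stocks in DMSO, added at one concentration, then incubated 48 h. Adherent cells fixed with cold TCA (10% final), stained with 0.4% SRB, dye solubilized in 10 mM Tris base, A515 read. Reported as percent growth relative to untreated control.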

MOLT-4 = assay: Cytotoxicity against human MOLT4 cells after 48 hrs by sulforhodamine B assay; details: MOLT-4, 48 h; outline: as §2
U-251 [3] = assay: Growth inhibition of human U251 cells at 10 uM after 48 hrs by sulforhodamine B assay; details: U-251, 48 h, read-out: GI; outline: as §3
SN12C = assay: Cytotoxicity against human SN12C cells after 48 hrs by sulforhodamine B assay; outline: as §2
SK-MEL-5 = assay: Growth inhibition of human SK-MEL-5 cells at 10 uM after 48 hrs by sulforhodamine B assay; details: SK-MEL-5, 48 h, read-out: GI; outline: as §3
EKVX = assay: Growth inhibition of human EKVX cells at 10 uM after 48 hrs by sulforhodamine B assay; details: read-out: GI; outline: as §1
K562 = assay: Growth inhibition of human K562 cells at 10 uM after 48 hrs by sulforhodamine B assay; details: K562, 48 h, read-out: GI; outline: as §1
RXF 393 [4] = assay: Cytotoxicity against human RXF393 cells after 48 hrs by sulforhodamine B assay; details: RXF 393, 48 h; outline: as §2
MDA-MB-231 = assay: Growth inhibition of human MDA-MB-231 cells at 10 uM after 48 hrs by sulforhodamine B assay; details: MDA-MB-231, 48 h, read-out: GI; outline: as §1
[5] = Growth inhibition of human Hs 578T cells at 10 uM after 48 hrs by sulforhodamine B assay; details: read-out: GI; outline: as §1
[6] = Cytotoxicity against human Hs 578T cells after 48 hrs by sulforhodamine B assay; outline: as §2
SK-OV-3 [7] = assay: Growth inhibition of human SKOV3 cells at 10 uM after 48 hrs by sulforhodamine B assay; details: SK-OV-3, 48 h, read-out: GI; outline: as §3
UO-31 = assay: Growth inhibition of human UO31 cells at 10 uM after 48 hrs by sulforhodamine B assay; details: UO-31, 48 h, read-out: GI; outline: as §3
HOP-62 = assay: Cytotoxicity against human HOP62 cells after 48 hrs by sulforhodamine B assay; details: HOP-62, 48 h; outline: as §2
U-251 [8] = assay: Cytotoxicity against human U251 cells after 48 hrs by sulforhodamine B assay; details: U-251, 48 h
Outline: (§4)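 NCI 60 panel five-dose screen. Cells in RPMI 1640 with 5% FBS and 2 mM L-glutamine, plated at 5000–40,000 cells/well and preincubated 24 h. Compounds were tested at five 10-fold concentrations (0.01–100) for 48 h at 37 °C, 5% CO2. Cells were fixed with TCA and stained with SRB, absorbance 515 nm. GI50, TGI and LC50 were taken from % growth curves against time-zero and control.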

MDA-MB-435 [9] = assay: Cytotoxicity against human MDA-MB-435 cells after 48 hrs by sulforhodamine B assay; details: MDA-MB-435, 48 h; outline: as §2
MDA-MB-435 [10] = assay: Growth inhibition of human MDA-MB-435 cells at 10 uM after 48 hrs by sulforhodamine B assay; details: MDA-MB-435, 48 h, read-out: GI; outline: as §1
TK-10 = assay: Cytotoxicity against human TK10 cells after 48 hrs by sulforhodamine B assay; details: TK-10, 48 h; outline: as §4
NCI-H460 = assay: Growth inhibition of human NCI-H460 cells at 10 uM after 48 hrs by sulforhodamine B assay; details: NCI-H460, 48 h, read-out: GI; outline: as §1
CAKI-1 = assay: Cytotoxicity against human Caki1 cells after 48 hrs by sulforhodamine B assay; details: CAKI-1, 48 h; outline: as §2
[11] = read-out: LC50 (the source's name)

O=C(CCc1nnc(-c2ccc(Cl)cc2Cl)o1)c1nc2ccccc2[nH]1
inhibition of growth at 10 µM (RXF 393 [1]): 18.4% | inhibition of growth at 10 µM (PC-3): 46.9% | GI50 (KM12): 3.16 µM | TGI (KM12): 11 µM | CC50 (KM12; [11]): 100 µM | inhibition of growth at 10 µM (A549): 30.3% | inhibition of growth at 10 µM (COLO 205): 37.4% | GI50 (CCRF-CEM): 4.86 µM | TGI (CCRF-CEM): 66 µM | CC50 (CCRF-CEM; [11]): 100 µM | GI50 (SK-OV-3 [2]): 4.6 µM | TGI (SK-OV-3 [2]): 30.5 µM | CC50 (SK-OV-3 [2]; [11]): 100 µM | GI50 (NCI-H226): 6.66 µM | TGI (NCI-H226): 31.2 µM | CC50 (NCI-H226; [11]): 100 µM | inhibition of growth at 10 µM (UACC-62): 57.7% | GI50 (MOLT-4): 4.07 µM | TGI (MOLT-4): 25.8 µM | CC50 (MOLT-4; [11]): 100 µM | inhibition of growth at 10 µM (U-251 [3]): 47.5% | GI50 (SN12C): 6.22 µM | TGI (SN12C): 56.9 µM | CC50 (SN12C; [11]): 100 µM | inhibition of growth at 10 µM (SK-MEL-5): 33% | inhibition of growth at 10 µM (EKVX): 39% | inhibition of growth at 10 µM (K562): 97.8% | GI50 (RXF 393 [4]): 4.3 µM | TGI (RXF 393 [4]): 49.7 µM | CC50 (RXF 393 [4]; [11]): 100 µM | inhibition of growth at 10 µM (MDA-MB-231): 61.7% | inhibition of growth at 10 µM [5]: 17.7% | GI50 [6]: 9.71 µM | TGI [6]: 93.9 µM | CC50 [6, 11]: 100 µM | inhibition of growth at 10 µM (SK-OV-3 [7]): 35.2% | inhibition of growth at 10 µM (UO-31): 48% | GI50 (HOP-62): 7.67 µM | TGI (HOP-62): 41.3 µM | CC50 (HOP-62; [11]): 100 µM | GI50 (U-251 [8]): 10.9 µM | TGI (U-251 [8]): 77.6 µM | CC50 (U-251 [8]; [11]): 100 µM | GI50 (MDA-MB-435 [9]): 2 µM | TGI (MDA-MB-435 [9]): 4.77 µM | CC50 (MDA-MB-435 [9]; [11]): 100 µM | inhibition of growth at 10 µM (MDA-MB-435 [10]): 101% | GI50 (TK-10): 16.4 µM | TGI (TK-10): 100 µM | CC50 (TK-10; [11]): 100 µM | inhibition of growth at 10 µM (NCI-H460): 22.7% | GI50 (CAKI-1): 3.49 µM | TGI (CAKI-1): 41.1 µM | CC50 (CAKI-1; [11]): 100 µM
